# Compound activity deposited in PubChem by several laboratories.
# Most compounds without a hit are left out; they make up all but 11% or so of the library.
# SF1 activator: SF-1 (human) activation; CHO-K1 Gal4-SF-1 LBD luciferase reporter; % increase over DMSO SF-1-specific signal; Q13285; 1.9% of 65,000 active; activation, % at 10 µM;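 active = activation above the mean activation of all tested compounds plus 3 SD, cut at about 50% in these data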
#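 Test system: transient Gal4-SF-1 LBD reporter, CHO-K1; Amount: 4,000 CHO-K1 cells per well; Doses: 10 µM only; Timing: compound exposure 20 h at 37 °C; Signal: luciferase light emission; Read-out basis: percent activation relative to DMSO median and mock-transfected background; Control set: DMSO negative control and −SF1 background wells; Replicates: one test per compound.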
# M1 antagonist: antagonists of rat M1 muscarinic receptor; CHO-M1 cells, Fluo-4 calcium, ACh EC80 antagonist mode; active compounds read low; B-score at 10 µM; 3.4% of 64,000 active; AID 628;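 active = calcium fluorescence response, raw or row-and-column corrected B-score, differing from the plate sample mean either way at a set confidence level, mostly lower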
# RORa activator: activators of human nuclear receptor RORA; P35398; CHO-K1 Gal4-RORA LBD luciferase reporter, luminescence; percent increase over mock-subtracted basal signal; activation, % at 10 µM; 1.5% of 65,000 active; AID 560;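 active = activation above the mean of all tested compounds plus 3 SD, cut at about 49% in these data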;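 note: 0% = DMSO-treated RORA cells and 100% = added signal equal to DMSO minus mock-transfected cells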
# Target sequence (P35398 whole entry, looked up, the tested form may be a part): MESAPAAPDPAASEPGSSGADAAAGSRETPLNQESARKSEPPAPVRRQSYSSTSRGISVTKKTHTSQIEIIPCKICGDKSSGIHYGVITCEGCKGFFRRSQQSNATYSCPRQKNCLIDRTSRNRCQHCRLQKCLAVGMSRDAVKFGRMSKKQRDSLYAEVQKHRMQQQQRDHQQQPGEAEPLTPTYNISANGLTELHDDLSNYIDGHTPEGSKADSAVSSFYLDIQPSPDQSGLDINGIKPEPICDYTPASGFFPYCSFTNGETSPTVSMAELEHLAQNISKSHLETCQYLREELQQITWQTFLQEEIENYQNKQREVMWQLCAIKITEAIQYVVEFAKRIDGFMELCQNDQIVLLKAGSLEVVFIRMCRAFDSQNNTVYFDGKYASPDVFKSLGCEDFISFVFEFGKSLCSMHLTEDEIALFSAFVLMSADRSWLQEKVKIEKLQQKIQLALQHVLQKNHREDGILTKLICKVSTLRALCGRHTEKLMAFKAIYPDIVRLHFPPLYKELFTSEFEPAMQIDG
# M1 agonist: activates the M1 muscarinic receptor | CHO-M1 cells, Fluo-4 calcium fluorescence, agonist mode; active compounds read high | B-score at 10 µM | 3% of 64,000 active | AID 626;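 active = fluorescence rise, raw or as B-score row- and column-corrected plate score, outside the 99.7% band of its plate's samples, either direction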
# Htt clearance: compounds clearing mutant huntingtin protein; inhibition, % at 1.5 µM; HeLa Exon1htt(103Q)mCFP, aggregate imaging; zero = plate's median compound well; 0.42% of 47,000 active;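 active = inhibition of aggregate fluorescence above about 70%, also judged a hit by eye on the cell image, limit read from the data, passing the limit was not always enough; inconclusive = no rule stated for this call; inactive = not judged a hit on image review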;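 note: cells exposed to compound for three days before fixation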
# D1 allo mod: D1 dopamine receptor (human) allosteric modulation; P21728; HEK293 D1, CRE-luciferase, dopamine EC30 potentiation; actives deviate in either direction; B-score at 10 µM; 5.9% of 58,000 active; AID 641;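 active = luminescence count or its row- and column-corrected plate score outside the 99.7% band of the plate's sample wells, on either side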
# M1 agonist conf: confirmation of rat M1 muscarinic receptor agonists. CHO-M1 cells, Fluo-4 calcium fluorescence, agonist mode; actives lie on both sides. fluorescence change (max-min) at 10 µM. shares compounds with M1 agonist. 19% of 1,700 active;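 active = fluorescence change differs from the solvent-only DMSO control mean at a set confidence level in both duplicate runs; inconclusive = differs from solvent-only control mean in just one of two runs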;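 note: an EC20 dose of acetylcholine follows compound addition during the same imaging run; raw fluorescence intensity difference in instrument units with no normalization to controls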
# M4 agonist ctr: activates rat M4 receptor in counter-screen for M1 agonists. shares compounds with M1 agonist. CHO M4/Gqi5 cells, Fluo-4 calcium fluorescence, agonist mode; actives lie on both sides. fluorescence change (max-min) at 10 µM. 9% of 1,700 active;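 active = fluorescence change differing from the plate's solvent-only control wells at 99.7% confidence in both duplicates, whether higher or lower; inconclusive = differs from solvent controls in only one of two duplicates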
# * marks the source's active call; other numbers are inactive results; i = inactive; ? = inconclusive; · = no result shown.
SMILES,SF1 activator,M1 antagonist,RORa activator,M1 agonist,Htt clearance,D1 allo mod,M1 agonist conf,M4 agonist ctr
C=CCNC(=S)NNC(=O)COc1cccc(Cl)c1,·,·,·,·,25.6,·,·,·
Cc1ccsc1C1C=C(c2cccc(Br)c2)Nc2ncnn21 (configuration not stated),2.0,-0.925,-3.6,33.6*,·,0.633,836*,793*
COc1ccc(Nc2ncnc3c2cnn3-c2ccccc2)cc1OC,14.1,0.674,-5.9,-1.16,-34.2,1.88,·,·
O=C(NCCN1CCCC1)c1cc(-c2ccncc2)nc2ccc(S(=O)(=O)N3CCOCC3)cc12,-6.2,0.0543,-2.7,-1.25,·,0.59,·,·
Cc1nnc2ccc(N3CCCC3)nn12,2.2,0.49,-1.7,-0.299,40.3,-0.214,·,·
COc1ccc(CN2CCN(S(=O)(=O)c3ccc(F)cc3)CC2)c(OC)c1OC,·,·,·,·,-41.1,·,·,·
CCCCCSc1nc2c(c(=O)[nH]c(=O)n2C)n1CCc1ccccc1,-19.1,-0.0953,-16.8,0.339,·,·,·,·
CCN=c1sc(C(=O)NCCc2ccccc2)cc(=O)n1CC,-11.2,-2.94*,6.0,12.1*,·,·,-7.17,-14.9
Cc1ccc2nc(/C(C#N)=N/O)[nH]c2c1,9.7,1.24,-7.0,3.56*,-53.2,0.022,?,-33
Clc1ccc(CCNc2ncnc3nc[nH]c23)cc1,-18.9,-2.56*,-15.8,14.9*,32.3,-5.33*,?,?
CC1CCc2c(C(=O)NCC3CCCO3)csc2C1 (configuration not stated),16.8,-0.133,15.0,1.13,26.4,-0.0422,·,·
COc1ccc(NC(=O)C2CCCN(S(=O)(=O)c3cccc4cccnc34)C2)c(OC)c1 (configuration not stated),-11.1,-0.217,7.8,3.13*,·,-0.967,-32.4*,?
CC(C)c1nc2oc3c(NCC4CCCO4)ncnc3c2c2c1COC(C)(C)C2 (configuration not stated),-3.0,-0.0586,-11.0,4.5*,-8.7,12.2*,-25.9,-41.6
O=C(Nc1ccc(Cc2ccncc2)cc1)c1ccc(S(=O)(=O)N2CCOCC2)cc1,-7.3,-2.55*,-34.7,12.6*,·,0.26,-17.4,?
COc1ccccc1N1CCN(C(=O)CSc2nc3ccccc3c(=O)n2CC2CCCO2)CC1 (configuration not stated),16.2,-2.56,-17.3,9.71*,-34.3,-1.46,-1.53,-6.15
CCOc1ccc(CCNC(=O)C2CCCN(c3nnc(-n4cccc4)s3)C2)cc1OCC (configuration not stated),18.4,1.88,-21.4,1.04,·,·,·,·
O=C(CCc1nc2ccccc2c(=O)[nH]1)N1CCN(C/C=C/c2ccccc2)CC1,-36.4,-0.842,-31.9,9.42*,·,0.0652,31.4,-25
O=C(Nc1cccc(NS(=O)(=O)c2ccc(S(=O)(=O)NC3CC3)cc2)c1)c1ccccn1,10.1,-1.71,10.8,-0.298,-29.7,-1.54,·,·
COc1ccc(N2CCN(C(=O)C3CCCN(S(=O)(=O)c4cccc5cccnc45)C3)CC2)cc1 (configuration not stated),-34.4,-0.492,-9.7,2.32,61.5,-0.937,·,·
O=c1[nH]c2c(s1)C=Nc1ccccc1N2,13.9,-0.904,2.1,69.4*,·,-0.124,249*,227*
Oc1ccccc1C1=Nc2ncnn2C(c2ccccc2)C1 (configuration not stated),9.8,0.0125,16.2,0.671,·,·,·,·
O=C(c1cc(-c2ccncc2)nc2ccccc12)N1CCN(c2ccc(N3CCOCC3)nn2)CC1,2.6,0.353,12.6,4.77*,·,-0.0874,-22.1,-28
CS(=O)(=O)N1CCN(CC2CC3C=CC2C3)CC1 (configuration not stated),-2.0,-6.84*,-1.1,37.3*,·,-0.318,208*,-53
COc1ccc(C2=CC(c3ccc(Cl)cc3)n3cnnc3N2)cc1OC (configuration not stated),-8.1,-0.38,6.4,6.84*,·,1.6,223*,190*
Cc1nc(N2CCCC2)c2nnn(Cc3ccccc3Cl)c2n1,-3.1,-0.956,-6.3,-0.613,·,·,·,·
SMILES,SF1 activator,M1 antagonist,RORa activator,M1 agonist,Htt clearance,D1 allo mod,M1 agonist conf,M4 agonist ctr
Cc1c(C(=O)O)oc2ccc(S(=O)(=O)N3CC(C)CC(C)C3)cc12 (configuration not stated),7.8,-11.1*,-30.1,10.7*,·,-1,-10.3,?
CCN(CC)c1ccc2cc(-c3nc4ccccc4n3C)c(=O)oc2c1,-17.8,0.0565,-2.6,65.2*,i,-0.0169,280*,400*
O=C(O)CN(Cc1ccccc1)S(=O)(=O)c1ccc(F)cc1,10.2,0.033,5.2,-0.41,-93.1,-0.687,·,·
Cc1ccc2c(c1)NC(=O)C(N1CCOCC1)(C(F)(F)F)O2 (configuration not stated),-17.1,0.927,-18.3,0.595,-0.1,-1.36,·,·
COc1ccc(CCNc2oc(COc3ccccc3Cl)nc2C#N)cc1OC,-10.5,-0.82,-12.5,1.72,28.3,3.68,·,·
COc1ccc(C(CNC(=O)c2ccc(OCC3CCCO3)cc2)N2CCOCC2)cc1 (configuration not stated),-5.2,-0.0315,-1.7,-0.156,3.2,1.22,·,·
CN1CCC2(CC1)C1CN(C)CC=C1C(C#N)=C(N)C2(C#N)C#N (configuration not stated),-1.6,0.406,-10.8,33.9*,50.8,·,215*,160*
Cc1cc(Cl)ccc1OCc1nc(-c2ccc(O)cc2)n[nH]1,-1.9,0.785,-5.6,4.36*,·,0.732,4.14,-12.8
O=S(=O)(c1ccc(F)cc1)N1CN(Cc2ccco2)c2nc3ccccc3nc21,-3.4,0.0232,-8.2,0.0314,·,·,·,·
COc1ccc(-n2nnc3c(SCc4ccccc4)ncnc32)cc1,11.4,-0.362,9.5,2.77*,-33.7,-0.498,-0.653,-22.3
CCC(CO)n1cnnc1-c1ccncc1 (configuration not stated),6.8,1.18,-15.7,0.000196,-62.9,-0.538,·,·
Cc1cccc(N2CCN(C(=O)c3cc4c(=O)n(C)c5ccccc5c4n3C)CC2C)c1 (configuration not stated),0.1,-0.0233,16.9,5.49*,·,-4.82*,-4.38,-20.7
CC(C)(C)C(=O)C(CO)(Oc1ccc(Cl)cc1)n1cncn1 (configuration not stated),-11.5,0.304,-5.7,-0.0858,·,0,·,·
CCOC(=O)c1c(C)nc(-c2ccccc2)nc1NC(C)=O,26.2,-0.0892,24.6,-0.238,42.5,0.58,·,·
O=C(CCN1C(=O)C2C3C=CC(C3)C2C1=O)NC1CCCc2ccccc21 (configuration not stated),9.6,0.336,-1.4,0.404,40.1,0.345,·,·
COCCN1Cc2cccc(C(=O)NCc3cccnc3)c2C1=O,-16.7,0.543,2.8,0.415,14.7,1.45,·,·
